Results from ChEMBL document CHEMBL1142917, “Synthesis and structure-antibacterial activity relationship investigation of isomeric 2,3,5-substituted perhydropyrrolo[3,4-d]isoxazole-4,6-diones” (2007).
Values after ≈ are worked out from the molar mass of the structure shown.

Columns and labels:
Staphylococcus aureus = assay: Antibacterial activity against Staphylococcus aureus ATCC 25923 by broth microdilution method; type: functional
In short: (§1)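 NCCLS broth microdilution in Mueller–Hinton broth, DMSO stocks. Twofold series of 1600 to 0.39 μg/ml, or 1000 to 0.975 μg/ml for some compounds. Inoculum set to 0.5 McFarland (1×10^8 CFU/ml), diluted 1/10, giving 5×10^5 CFU/ml per well. Plates incubated 16-20 h at 35 °C. MIC taken as the lowest concentration preventing visible growth. Ampicillin reference.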

Enterococcus faecalis = assay: Antibacterial activity against Enterococcus faecalis ATCC 29212 by broth microdilution method; type: functional; in short: as §1

Structure (SMILES)	MIC (Staphylococcus aureus)	MIC (Enterococcus faecalis)
CN1C(=O)[C@@H]2[C@@H](ON(C)[C@H]2c2cccc(Cl)c2)C1=O (relative stereo)	710 µM (≈ 199 µg/mL)	1430 µM (≈ 401 µg/mL)
COc1cc([C@H]2[C@@H]3C(=O)N(c4ccccc4)C(=O)[C@@H]3ON2C)ccc1OCc1ccccc1	280 µM (≈ 124 µg/mL)	1130 µM (≈ 502 µg/mL)
CC1(C)S[C@@H]2[C@H](NC(=O)[C@H](N)c3ccccc3)C(=O)N2[C@H]1C(=O)O [AMPICILLIN]	2 µM (≈ 0.699 µg/mL)	2 µM (≈ 0.699 µg/mL)
CN1C(=O)[C@@H]2[C@@H](ON(C)[C@H]2c2cccc(Br)c2)C1=O (relative stereo)	620 µM (≈ 202 µg/mL)	1230 µM (≈ 400 µg/mL)
COc1ccc([C@@H]2[C@@H]3C(=O)N(c4ccccc4)C(=O)[C@@H]3ON2C)cc1 (relative stereo)	590 µM (≈ 200 µg/mL)	1180 µM (≈ 399 µg/mL)
CN1C(=O)[C@@H]2[C@@H](ON(C)[C@H]2c2ccc([N+](=O)[O-])cc2)C1=O	2750 µM (≈ 801 µg/mL)	5490 µM (≈ 1600 µg/mL)
CN1C(=O)[C@H]2[C@@H](c3cccc(Br)c3)N(C)O[C@H]2C1=O (relative stereo)	1230 µM (≈ 400 µg/mL)	620 µM (≈ 202 µg/mL)
CN1O[C@H]2C(=O)N(c3ccccc3)C(=O)[C@H]2[C@H]1c1ccc([N+](=O)[O-])cc1	570 µM (≈ 201 µg/mL)	710 µM (≈ 251 µg/mL)
CN1C(=O)[C@@H]2[C@@H](ON(C)[C@H]2c2ccccc2)C1=O (relative stereo)	510 µM (≈ 126 µg/mL)	1020 µM (≈ 251 µg/mL)
CN1O[C@H]2C(=O)N(c3ccccc3)C(=O)[C@H]2[C@H]1c1ccc(Br)cc1 (relative stereo)	120 µM (≈ 46.5 µg/mL)	520 µM (≈ 201 µg/mL)
CN1C(=O)[C@H]2[C@@H](c3ccc(N(C)C)cc3)N(C)O[C@H]2C1=O (relative stereo)	1380 µM (≈ 399 µg/mL)	1380 µM (≈ 399 µg/mL)
CN1O[C@H]2C(=O)N(c3ccccc3)C(=O)[C@H]2[C@@H]1c1cccc(Br)c1 (relative stereo)	130 µM (≈ 50.3 µg/mL)	520 µM (≈ 201 µg/mL)
Cc1ccc([C@@H]2[C@@H]3C(=O)N(C)C(=O)[C@@H]3ON2C)cc1 (relative stereo)	6150 µM (≈ 1600 µg/mL)	> 6150 µM
CN1C(=O)[C@@H]2[C@@H](ON(C)[C@H]2c2ccc(Br)cc2)C1=O (relative stereo)	310 µM (≈ 101 µg/mL)	620 µM (≈ 202 µg/mL)
CN1O[C@H]2C(=O)N(c3ccccc3)C(=O)[C@H]2[C@@H]1c1ccc(Br)cc1 (relative stereo)	130 µM (≈ 50.3 µg/mL)	520 µM (≈ 201 µg/mL)
COc1cc([C@H]2[C@@H]3C(=O)N(C)C(=O)[C@@H]3ON2C)ccc1OCc1ccccc1 (relative stereo)	330 µM (≈ 126 µg/mL)	650 µM (≈ 249 µg/mL)
Cc1ccc([C@H]2[C@@H]3C(=O)N(c4ccccc4)C(=O)[C@@H]3ON2C)cc1 (relative stereo)	620 µM (≈ 200 µg/mL)	1240 µM (≈ 400 µg/mL)
CN1C(=O)[C@H]2[C@@H](c3ccccc3)N(C)O[C@H]2C1=O (relative stereo)	810 µM (≈ 199 µg/mL)	1620 µM (≈ 399 µg/mL)
CN1O[C@H]2C(=O)N(c3ccccc3)C(=O)[C@H]2[C@@H]1c1ccc(Cl)cc1	1170 µM (≈ 401 µg/mL)	1170 µM (≈ 401 µg/mL)

More lines, now with the values ahead:

MIC (Staphylococcus aureus)	MIC (Enterococcus faecalis)	Structure (SMILES)
3070 µM (≈ 799 µg/mL)	6150 µM (≈ 1600 µg/mL)	Cc1ccc([C@H]2[C@@H]3C(=O)N(C)C(=O)[C@@H]3ON2C)cc1 (relative stereo)
1450 µM (≈ 401 µg/mL)	> 5790 µM	COc1ccc([C@H]2[C@@H]3C(=O)N(C)C(=O)[C@@H]3ON2C)cc1 (relative stereo)
3600 µM (≈ 1600 µg/mL)	> 3600 µM	COc1cc([C@@H]2[C@@H]3C(=O)N(c4ccccc4)C(=O)[C@@H]3ON2C)ccc1OCc1ccccc1
280 µM (≈ 98.4 µg/mL)	1140 µM (≈ 401 µg/mL)	CN1C(=O)[C@@H]2[C@@H](ON(c3ccccc3)[C@H]2c2ccc(N(C)C)cc2)C1=O (relative stereo)
330 µM (≈ 125 µg/mL)	660 µM (≈ 250 µg/mL)	CCN(CC)c1ccc([C@@H]2[C@@H]3C(=O)N(c4ccccc4)C(=O)[C@@H]3ON2C)cc1 (relative stereo)
1430 µM (≈ 401 µg/mL)	1430 µM (≈ 401 µg/mL)	CN1C(=O)[C@H]2[C@@H](c3ccc(Cl)cc3)N(C)O[C@H]2C1=O
360 µM (≈ 127 µg/mL)	710 µM (≈ 249 µg/mL)	CN(C)c1ccc([C@H]2[C@@H]3C(=O)N(c4ccccc4)C(=O)[C@@H]3ON2C)cc1
1430 µM (≈ 401 µg/mL)	2850 µM (≈ 800 µg/mL)	CN1C(=O)[C@H]2[C@@H](c3cccc(Cl)c3)N(C)O[C@H]2C1=O (relative stereo)
360 µM (≈ 123 µg/mL)	730 µM (≈ 250 µg/mL)	CN1O[C@H]2C(=O)N(c3ccccc3)C(=O)[C@H]2[C@H]1c1ccc(Cl)cc1
5790 µM (≈ 1600 µg/mL)	> 5790 µM	COc1ccc([C@@H]2[C@@H]3C(=O)N(C)C(=O)[C@@H]3ON2C)cc1 (relative stereo)
80 µM (≈ 25.4 µg/mL)	80 µM (≈ 25.4 µg/mL)	CCN(CC)c1ccc([C@@H]2[C@@H]3C(=O)N(C)C(=O)[C@@H]3ON2C)cc1 (relative stereo)
130 µM (≈ 49.7 µg/mL)	130 µM (≈ 49.7 µg/mL)	COc1cc([C@@H]2[C@@H]3C(=O)N(C)C(=O)[C@@H]3ON2C)ccc1OCc1ccccc1 (relative stereo)
1380 µM (≈ 399 µg/mL)	5530 µM (≈ 1600 µg/mL)	CN1C(=O)[C@@H]2[C@@H](ON(C)[C@H]2c2ccc(N(C)C)cc2)C1=O (relative stereo)
1180 µM (≈ 399 µg/mL)	1180 µM (≈ 399 µg/mL)	COc1ccc([C@H]2[C@@H]3C(=O)N(c4ccccc4)C(=O)[C@@H]3ON2C)cc1 (relative stereo)
410 µM (≈ 126 µg/mL)	1620 µM (≈ 500 µg/mL)	CN1O[C@H]2C(=O)N(c3ccccc3)C(=O)[C@H]2[C@@H]1c1ccccc1 (relative stereo)
1370 µM (≈ 399 µg/mL)	690 µM (≈ 201 µg/mL)	CN1C(=O)[C@H]2[C@@H](c3ccc([N+](=O)[O-])cc3)N(C)O[C@H]2C1=O
630 µM (≈ 200 µg/mL)	630 µM (≈ 200 µg/mL)	CCN(CC)c1ccc([C@H]2[C@@H]3C(=O)N(C)C(=O)[C@@H]3ON2C)cc1 (relative stereo)
570 µM (≈ 201 µg/mL)	280 µM (≈ 98.9 µg/mL)	CN1O[C@H]2C(=O)N(c3ccccc3)C(=O)[C@H]2[C@@H]1c1ccc([N+](=O)[O-])cc1
4220 µM (≈ 1600 µg/mL)	4220 µM (≈ 1600 µg/mL)	CCN(CC)c1ccc([C@H]2[C@@H]3C(=O)N(c4ccccc4)C(=O)[C@@H]3ON2C)cc1
2460 µM (≈ 800 µg/mL)	1230 µM (≈ 400 µg/mL)	CN1C(=O)[C@H]2[C@@H](c3ccc(Br)cc3)N(C)O[C@H]2C1=O (relative stereo)
320 µM (≈ 124 µg/mL)	650 µM (≈ 252 µg/mL)	CN1O[C@H]2C(=O)N(c3ccccc3)C(=O)[C@H]2[C@H]1c1cccc(Br)c1 (relative stereo)
4550 µM (≈ 1600 µg/mL)	> 4550 µM	CN(C)c1ccc([C@@H]2[C@@H]3C(=O)N(c4ccccc4)C(=O)[C@@H]3ON2C)cc1
1430 µM (≈ 401 µg/mL)	1430 µM (≈ 401 µg/mL)	CN1C(=O)[C@@H]2[C@@H](ON(C)[C@H]2c2ccc(Cl)cc2)C1=O
280 µM (≈ 98.4 µg/mL)	280 µM (≈ 98.4 µg/mL)	CN1C(=O)[C@H]2[C@@H](c3ccc(N(C)C)cc3)N(c3ccccc3)O[C@H]2C1=O (relative stereo)
3100 µM (≈ 999 µg/mL)	3100 µM (≈ 999 µg/mL)	Cc1ccc([C@@H]2[C@@H]3C(=O)N(c4ccccc4)C(=O)[C@@H]3ON2C)cc1 (relative stereo)
> 5190 µM	5190 µM (≈ 1600 µg/mL)	CN1O[C@H]2C(=O)N(c3ccccc3)C(=O)[C@H]2[C@H]1c1ccccc1 (relative stereo)
